Laboratory results reported in ChEMBL document CHEMBL1126160, “Synthesis and structure-activity relationships of 7-diazabicycloalkylquinolones, including danofloxacin, a new quinolone antibacterial agent for veterinary medicine” (J Med Chem, 1992).
≈ marks a conversion by molar mass, not a printed value.

Legend:
Escherichia coli [1] = assay: Escherichia coli DNA cleavage endpoint value which is the minimum amount required (in micro g/mL) to induce detectable cleavage of supercoiled pBR322 substrate to linear form (gyrase); type: functional; settings: read-out: MIC
How it was run: (§1)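 DNA gyrase A and B subunits were purified from E. coli overproducers. About 2 units of holoenzyme were incubated with pBR322 in Tris-HCl pH 7.5 containing MgCl2, spermidine, DTT, 0.2 mM ATP, BSA and tRNA. Drug was added as 2-fold serial dilutions, and reactions ran for 60 min at 25 °C. Reactions were stopped with SDS and proteinase K, then run on agarose and stained with ethidium. The endpoint was the lowest concentration giving detectable linear DNA.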

[2] = tested on: Bordetella bronchiseptica; assay: In vitro antibacterial activity against Aerobically grown Bordetella bronchiseptica (73A009); type: functional
How it was run: (§2)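 Agar dilution MICs. Aerobic strains were tested on brain heart infusion agar and incubated aerobically at 37 °C for 18–20 h.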

Pasteurella multocida [3] = assay: In vitro antibacterial activity against Aerobically grown Pasteurella multocida (59A006); type: functional; how it was run: as §2
[4] = In vitro evaluation for antibacterial activity against anaerobically grown Treponema hyodysenteriae (94A007); type: functional; settings: Brachyspira hyodysenteriae
Salmonella enterica [5] = assay: In vitro antibacterial activity against Aerobically grown Salmonella choleraesuis (58B015); type: functional
Phocaeicola vulgatus = assay: In vitro antibacterial activity against anaerobically grown Bacteroides vulgatus (78D029); type: functional
How it was run: (§3)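 Agar dilution MICs. Anaerobic strains were tested on tryptose agar with 5% bovine blood and incubated 48 h at 39 °C in an anaerobe chamber under N2/CO2/H2 (80:10:10).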

[6] = tested on: Actinobacillus pleuropneumoniae; assay: In vitro antibacterial activity against anaerobically grown Actinobacillus pleuropneumoniae ([…]); type: functional; how it was run: as §3
Clostridium perfringens = assay: microbe, parasite or virus in culture; type: functional
Escherichia coli [7] = assay: In vitro antibacterial activity against Aerobically grown Escherichia coli (51A538); type: functional; how it was run: as §2
[8] = In vitro antibacterial activity against Aerobically grown Pasteurella haemolytica (59B018); type: functional; settings: Mannheimia haemolytica; how it was run: as §2
Trueperella pyogenes = assay: In vitro antibacterial activity against anaerobically grown Actinomyces pyogenes (14D002); type: functional; how it was run: as §3
Staphylococcus aureus [9] = assay: In vitro antibacterial activity against Aerobically grown Staphylococcus aureus (54B004); type: functional; how it was run: as §2
Staphylococcus aureus [10] = assay: In vitro antibacterial activity against aerobically grown Staphylococcus aureus (54B004); type: functional; how it was run: as §2
[11] = tested on: Bordetella bronchiseptica; assay: In vitro antibacterial activity against aerobically grown Bordetella bronchiseptica (73A009); type: functional; how it was run: as §2
Escherichia coli [12] = assay: In vitro antibacterial activity against aerobically grown Escherichia coli (51A538); type: functional; how it was run: as §2
Pasteurella multocida [13] = assay: In vitro antibacterial activity against aerobically grown Pasteurella multocida (59A006); type: functional; how it was run: as §2
Salmonella enterica [14] = assay: In vitro antibacterial activity against aerobically grown Salmonella choleraesuis (58B015); type: functional
Escherichia coli [15] = assay: The Escherichia coli DNA cleavage endpoint value which is the minimum amount of compound required (micro g/mL) to induce detectable cleavage of supercoiled pBR322 substrate to the linear form (gyrase); type: functional; how it was run: as §1
Pasteurella multocida [16] = assay: In vivo protective dose was evaluated against Pasteurella multocida (59A006) in mouse(po); type: functional; settings: read-out: PD50
How it was run: (§4)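 Female CF-1 mice (15 g), groups of 10, challenged ip with 0.5 mL bacterial suspension (P. multocida 59A006 or E. coli 51A266 at 3.0 × 10^8 cfu/mL; S. choleraesuis 58B010 at 8.5 × 10^2 cfu/mL). Drug given sc or po at 30 min, 4 h and 24 h after challenge; survival recorded at 96 h; PD50 by probit analysis.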

Salmonella enterica [17] = assay: In vivo protective dose was evaluated against Salmonella choleraesuis (58B010) in mouse(po); type: functional; settings: read-out: PD50; how it was run: as §4
[18] = tested on: Actinobacillus pleuropneumoniae; assay: Compound was evaluated for minimum effective dose Actinobacillus pleuropneumonia, peroral dose administration; type: functional; settings: po, read-out: MED
How it was run: (§5)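 Calf and swine respiratory disease models. Calves received acetic acid intratracheally on the day before and on day 0, then an endotracheal challenge with P. haemolytica B280PA, about 5 × 10^8 cfu/mL. They were dosed im with a 2.5% or 5% solution in sterile water on days 0 and 1 (SID × 2). Pigs weighing 8.5–12.5 kg were challenged intranasally with A. pleuropneumoniae B316HM, 10^9 cfu/mL. They were dosed once within 1 h, either im (1% or 2.5% solution) or by gavage (0.5% solution). MED was the lowest dose giving significant reduction of lung pathology.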

[19] = tested on: Actinobacillus pleuropneumoniae; assay: Dose was evaluated for minimum effective dose actinobacillus pleuropneumonia, intramuscular dose administration; settings: im, read-out: MED
Mannheimia haemolytica = assay: Dose was evaluated for minimum effective dose Pasteurella haemolytica, intramuscular dose administration; type: functional; settings: im, read-out: MED; how it was run: as §5
Escherichia coli [20] = assay: In vivo protective dose was evaluated against Escherichia coli (51A266) in mouse(po); type: functional; settings: read-out: PD50; how it was run: as §4

| Compound | minimum concentration inducing gyrase-mediated DNA cleavage (Escherichia coli [1]) [µg/mL] | MIC [4] [µg/mL] | MIC (Phocaeicola vulgatus) [µg/mL] | MIC [6] [µg/mL] | MIC (Clostridium perfringens) [µg/mL] | MIC [8] [µg/mL] | MIC (Trueperella pyogenes) [µg/mL] | MIC (Staphylococcus aureus [10]) [µg/mL] | MIC [11] [µg/mL] | MIC (Escherichia coli [12]) [µg/mL] | MIC (Pasteurella multocida [13]) [µg/mL] | MIC (Salmonella enterica [14]) [µg/mL] | further results |
| --- | --- | --- | --- | --- | --- | --- | --- | --- | --- | --- | --- | --- | --- |
| CN1C[C@@H]2C[C@H]1CN2c1c(F)cc2c(=O)c(C(=O)O)cn(-c3ccc(F)cc3)c2c1Cl | 1.56 | > 3.13 | > 3.13 | 0.78 (≈ 1.75 µM) | 0.78 (≈ 1.75 µM) | 0.78 (≈ 1.75 µM) | > 3.13 |  |  |  |  |  | MIC [2]: > 1.56 µg/mL; MIC (Pasteurella multocida [3]): 0.05 µg/mL (≈ 0.112 µM); MIC (Salmonella enterica [5]): 1.56 µg/mL (≈ 3.5 µM); MIC (Escherichia coli [7]): 0.78 µg/mL (≈ 1.75 µM); MIC (Staphylococcus aureus [9]): 0.78 µg/mL (≈ 1.75 µM) |
| CN1C[C@@H]2C[C@H]1CN2c1c(F)cc2c(=O)c(C(=O)O)cn(C3CC3)c2c1Cl |  | 6.25 (≈ 16 µM) | 0.78 (≈ 1.99 µM) | < 0.05 | 0.2 (≈ 0.51 µM) |  | 0.39 (≈ 0.995 µM) | 0.1 (≈ 0.255 µM) | 0.39 (≈ 0.995 µM) | < 0.05 | < 0.05 | < 0.05 | MIC (Escherichia coli [15]): 0.19 µg/mL (≈ 0.485 µM) |
| CN1C[C@@H]2C[C@H]1CN2c1cc2c(cc1F)c(=O)c(C(=O)O)cn2C1CC1 [DANOFLOXACIN] | 0.78 | 0.39 (≈ 1.09 µM) | 3.13 (≈ 8.76 µM) | 0.05 (≈ 0.14 µM) | 0.2 (≈ 0.56 µM) | 0.05 (≈ 0.14 µM) | > 3.13 | 0.39 (≈ 1.09 µM) | 0.78 (≈ 2.18 µM) | 0.05 (≈ 0.14 µM) | 0.01 (≈ 0.028 µM) | 0.05 (≈ 0.14 µM) | ED50 (Pasteurella multocida [16]): 0.31 mg/kg; ED50 (Salmonella enterica [17]): 1.12 mg/kg; minimal effective dose [18]: 0.6 mg/kg; minimal effective dose [19]: 0.15 mg/kg; minimal effective dose (Mannheimia haemolytica): 0.15 mg/kg; ED50 (Escherichia coli [20]): 0.4 mg/kg |
